Measured values: ChEMBL document CHEMBL1151456, “Anaerobic NADH-fumarate reductase system is predominant in the respiratory chain of Echinococcus multilocularis, providing a novel target for the chemotherapy of alveolar echinococcosis” (Antimicrob Agents Chemother, 2008)
The source made the active and inactive calls. The rule behind the calls is not given here.

Legend:
[1] = test system: Echinococcus multilocularis; assay: Antiparasitic activity against Echinococcus multilocularis protoscolex at 5 uM after 5 days by trypan blue staining; type: functional, organism-based
Outline: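 Protoscoleces of the Nemuro strain, freed of host material, kept in long-term maintenance medium in six-well plates at about 500 protoscoleces/ml, with half the medium replaced twice weekly. Compound added to the medium at 5 or 50 μM; the vehicle control was 0.5% (vol/vol) DMSO. Run in triplicate. Viability was scored microscopically on >170 protoscoleces per well by motility and trypan blue exclusion.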

[2] = Inhibition of NADH fumarate reductase in Echinococcus multilocularis protoscolece
Outline: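 Enriched mitochondrial fraction from Nemuro-strain protoscoleces, 80 μg protein/ml, in 30 mM potassium phosphate pH 7.4 with 1 mM MgCl2 at 25°C. Made anaerobic over 3 min with glucose oxidase, catalase and 10 mM β-D-glucose. NADH (100 μM) oxidation followed at 340 nm after starting with 5 mM fumarate. IC50 determined.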

[3] = Inhibition of bovine heart mitochondrial NADH oxidase
[4] = test system: Echinococcus multilocularis; assay: Antiparasitic activity against Echinococcus multilocularis protoscolex assessed as reduction of parasite viability at 50 uM by trypan blue staining; type: functional, organism-based
[5] = test system: Echinococcus multilocularis; assay: Antiparasitic activity against Echinococcus multilocularis protoscolex assessed dead parasite at 50 uM after 5 days by trypan blue staining; type: functional, organism-based

Compound | Activity [1] | IC50 [2] | further results
CC(=O)Oc1ccccc1C(=O)Nc1ncc([N+](=O)[O-])s1 | inactive | – | –
C=CC(=O)Nc1ccc2ncnc(NCCc3ccc(C(C)(C)C)cc3)c2c1 | – | 16 nM | –
CCOc1cccc2c(NCCc3ccc(C(C)(C)C)cc3)ncnc12 | – | 4100 nM | –
c1ccc2ncncc2c1 [QUINAZOLINE] | – | 2.3 nM | –
C=C(C)[C@H]1Cc2c(ccc3c2O[C@@H]2COc4cc(OC)c(OC)cc4[C@@H]2C3=O)O1 | Active | – | –
CC(C)Oc1cccc2c(NCCc3ccc(C(C)(C)C)cc3)ncnc12 | – | 910 nM | –
CC(C)(C)c1ccc(CCNc2ncnc3c(O)cccc23)cc1 | inactive | 71 nM | IC50 [3]: 230 nM; Activity [4]: Active; Activity [5]: Active
CC(C)(C)c1ccc(CCNc2ncnc3cc(N)ccc23)cc1 | – | 62 nM | –
COc1cccc2c(NCCc3ccc(C(C)(C)C)cc3)ncnc12 | – | 48 nM | –
CC(C)(C)c1ccc(CCNc2ncnc3ccc(N)cc23)cc1 | – | 2.1 nM | –
